Test results as given in ChEMBL document CHEMBL1129245, “N-heteroaryl-2-phenyl-3-(benzyloxy)piperidines: a novel class of potent orally active human NK1 antagonists” (J Med Chem, 1996).
Values belong to the compound of their own block, whether it stands above or below them.

Columns and labels:
Oryctolagus cuniculus = organism: Oryctolagus cuniculus; test: Displacement of [3H]diltiazem from rabbit skeletal muscle calcium channel; assay type: tissue-based; details: Muscle tissue
Substance-P receptor = Substance-P receptor (Homo sapiens, UniProt P25103); test: Displacement of [125 I]-Tyr8 SP from the cloned human Tachykinin receptor 1 expressed in CHO cells; assay type: cell-based
Rattus norvegicus [1] = test: Plasma concentration after 3 mg/kg peroral dosing in rat at 0.25 hr; assay type: ADME, organism-based; set-up: dose 3 mg/kg, route oral; details: in vivo, po
Rattus norvegicus [2] = test: Plasma concentration after 3 mg/kg peroral dosing in rat at 0.5 hr; assay type: ADME, organism-based; set-up: dose 3 mg/kg, route oral; details: in vivo, po
Rattus norvegicus [3] = test: Plasma concentration after 3 mg/kg peroral dosing in rat at 1 hr; assay type: ADME, organism-based; set-up: dose 3 mg/kg, route oral; details: in vivo, po
[4] = Plasma clearance after intravenous administration iv dosing of 3 mg/kg in rat; assay type: ADME, organism-based; set-up: dose 3 mg/kg, route intravenous
Rattus norvegicus [5] = test: Plasma concentration after 3 mg/kg peroral dosing in rat at 2 hr; assay type: ADME, organism-based; set-up: dose 3 mg/kg, route oral; details: in vivo, po
Rattus norvegicus [6] = test: Plasma concentration after 3 mg/kg peroral dosing in rat at 4 hr; assay type: ADME, organism-based; set-up: dose 3 mg/kg, route oral; details: in vivo, po
Rattus norvegicus [7] = test: Plasma concentration after 3 mg/kg peroral dosing in rat at 6 hr; assay type: ADME, organism-based; set-up: dose 3 mg/kg, route oral; details: in vivo, po
Rattus norvegicus [8] = test: Plasma concentration after 3 mg/kg peroral dosing in rat at 8 hr; assay type: ADME, organism-based; set-up: dose 3 mg/kg, route oral; details: in vivo, po
[9] = Plasma volume of distribution of the 3 mg/kg in rat; assay type: ADME, organism-based; set-up: dose 3 mg/kg
Outline: (§1)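 Rats given compound intravenously and orally in solution. Three rats per time point sampled for plasma drug levels. Pharmacokinetic parameters calculated from the plasma concentration–time data using standard equations. Data reported as mean ± SEM.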

[10] = Bioavailability in rat; assay type: ADME, organism-based; details: in vivo
Rattus norvegicus [11] = test: Plasma concentration of 3 mg/kg iv after 0.25 hr in rats; assay type: ADME, organism-based; set-up: dose 3 mg/kg, route intravenous; details: in vivo; outline: as §1
Rattus norvegicus [12] = test: Plasma concentration of 3 mg/kg iv after 0.5 hr in rats; assay type: ADME, organism-based; set-up: dose 3 mg/kg, route intravenous; details: in vivo; outline: as §1
Rattus norvegicus [13] = test: Plasma concentration of 3 mg/kg iv after 1 hr in rats; assay type: ADME, organism-based; set-up: dose 3 mg/kg, route intravenous; details: in vivo; outline: as §1
Rattus norvegicus [14] = test: Plasma concentration of 3 mg/kg iv after 2 hr in rats; assay type: ADME, organism-based; set-up: dose 3 mg/kg, route intravenous; details: in vivo; outline: as §1
Rattus norvegicus [15] = test: Plasma concentration of 3 mg/kg iv after 4 hr in rats; assay type: ADME, organism-based; set-up: dose 3 mg/kg, route intravenous; details: in vivo; outline: as §1
Rattus norvegicus [16] = test: Plasma concentration of 3 mg/kg iv after 6 hr in rats; assay type: ADME, organism-based; set-up: dose 3 mg/kg, route intravenous; details: in vivo; outline: as §1
Rattus norvegicus [17] = test: Plasma concentration after 3 mg/kg peroral dosing in rat at 0.083 h; assay type: ADME, organism-based; set-up: dose 3 mg/kg, route oral; details: in vivo, po
Rattus norvegicus [18] = organism: Rattus norvegicus; test: Degradation of compound in incubations at 25 uM with normal rat liver microsomes after 15 min relative to initial concentration of 1 uM; assay type: functional
Outline: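 Incubated at 25 µM with normal rat liver microsomes; P-450 at 1.45 nM/mg microsomal protein. Sampled at 15 min, 1 h, 4 h and 24 h. Remaining substrate reported relative to an initial level of 1.0, n = 1.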

Rattus norvegicus [19] = organism: Rattus norvegicus; test: Degradation of compound in incubations at 25 uM with normal rat liver microsomes after 1 hour relative to initial concentration of 1 uM; assay type: functional
Outline: (§2)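 Each compound incubated at 25 µM with normal rat liver microsomes, P-450 at 1.45 nM/mg microsomal protein. Remaining substrate sampled at 15 min, 1 h, 4 h and 24 h and expressed relative to an initial concentration of 1.0. Single determination (n = 1).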

Rattus norvegicus [20] = organism: Rattus norvegicus; test: Degradation of compound in incubations at 25 uM with normal rat liver microsomes after 24 hour relative to initial concentration of 1 uM; assay type: functional; outline: as §2
Rattus norvegicus [21] = organism: Rattus norvegicus; test: Degradation of compound in incubations at 25 uM with normal rat liver microsomes after 4 hour relative to initial concentration of 1 uM; assay type: functional; outline: as §2

Chain of Substance-P receptor (P25103 whole entry): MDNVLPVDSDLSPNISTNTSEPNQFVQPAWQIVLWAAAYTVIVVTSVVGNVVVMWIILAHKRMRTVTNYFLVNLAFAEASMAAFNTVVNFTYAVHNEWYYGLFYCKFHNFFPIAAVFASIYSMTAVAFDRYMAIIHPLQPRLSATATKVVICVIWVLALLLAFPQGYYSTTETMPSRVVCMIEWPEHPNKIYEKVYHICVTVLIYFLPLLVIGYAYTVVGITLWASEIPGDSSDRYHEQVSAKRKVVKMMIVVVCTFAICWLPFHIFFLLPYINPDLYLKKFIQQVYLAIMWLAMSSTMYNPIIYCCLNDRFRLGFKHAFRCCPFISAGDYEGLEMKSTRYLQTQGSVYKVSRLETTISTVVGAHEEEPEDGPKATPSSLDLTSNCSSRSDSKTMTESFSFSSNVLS

Binding affinity (Oryctolagus cuniculus): 10 µM | IC50 (Substance-P receptor): 0.8 nM
Compound: FC(F)(F)c1cc(CO[C@H]2CCCN(Cc3n[nH]c(S)n3)[C@H]2c2ccccc2)cc(C(F)(F)F)c1

Concentration (Rattus norvegicus [1]): 116 ng/mL | Concentration (Rattus norvegicus [2]): 35.1 ng/mL | Concentration (Rattus norvegicus [3]): 33.7 ng/mL | clearance [4]: 44 mL/min/kg | Concentration (Rattus norvegicus [5]): 36.9 ng/mL | Concentration (Rattus norvegicus [6]): 11.2 ng/mL | Concentration (Rattus norvegicus [7]): < 10 ng/mL | Concentration (Rattus norvegicus [8]): < 10 ng/mL | Vd [9]: 2.6 L/kg | bioavailability [10]: 18% | Concentration (Rattus norvegicus [11]): 826 ng/mL | Concentration (Rattus norvegicus [12]): 581 ng/mL | Concentration (Rattus norvegicus [13]): 304 ng/mL | Concentration (Rattus norvegicus [14]): 71.3 ng/mL | Concentration (Rattus norvegicus [15]): 13.2 ng/mL | Concentration (Rattus norvegicus [16]): < 10 ng/mL | IC50 (Substance-P receptor): 0.22 nM | Concentration (Rattus norvegicus [17]): 40.1 ng/mL
Compound: FC(F)(F)c1cc(CO[C@H]2CCCN(Cc3nnc[nH]3)[C@H]2c2ccccc2)cc(C(F)(F)F)c1

Binding affinity (Oryctolagus cuniculus): > 5 µM
Compound: FC(F)(F)c1cc(CO[C@H]2CCCN(Cc3nn[nH]n3)[C@H]2c2ccccc2)cc(C(F)(F)F)c1

IC50 (Substance-P receptor): 36 nM
Compound: FC(F)(F)c1cc(CO[C@H]2CCCN(Cc3ccco3)[C@H]2c2ccccc2)cc(C(F)(F)F)c1

Binding affinity (Oryctolagus cuniculus): 23 µM | IC50 (Substance-P receptor): 1 nM
Compound: FC(F)(F)c1cc(CO[C@H]2CCCN(Cc3cocn3)[C@H]2c2ccccc2)cc(C(F)(F)F)c1
Relative oncentration (Rattus norvegicus [18]): 0.05 µM

IC50 (Substance-P receptor): 43 nM
Compound: FC(F)(F)c1cc(CO[C@H]2CCCN(Cc3nnn[nH]3)[C@H]2c2ccccc2)cc(C(F)(F)F)c1

Binding affinity (Oryctolagus cuniculus): 2.3 µM
Compound: FC(F)(F)c1cc(CO[C@H]2CCCN(Cc3c[nH]cn3)[C@H]2c2ccccc2)cc(C(F)(F)F)c1
Concentration (Rattus norvegicus [19]): 0.72 µM | Concentration (Rattus norvegicus [20]): 0.18 µM | Concentration (Rattus norvegicus [21]): 0.55 µM
